Laboratory results reported in BindingDB's records for doi:10.1021/jm00089a022 (Warner-Lambert, 1992).

What follows are molecules tested against T1, 3-hydroxy-3-methylglutaryl-coenzyme A reductase (Homo sapiens, UniProt P04035) (assay: ChEBML_80349).
T1 sequence (P04035 whole entry): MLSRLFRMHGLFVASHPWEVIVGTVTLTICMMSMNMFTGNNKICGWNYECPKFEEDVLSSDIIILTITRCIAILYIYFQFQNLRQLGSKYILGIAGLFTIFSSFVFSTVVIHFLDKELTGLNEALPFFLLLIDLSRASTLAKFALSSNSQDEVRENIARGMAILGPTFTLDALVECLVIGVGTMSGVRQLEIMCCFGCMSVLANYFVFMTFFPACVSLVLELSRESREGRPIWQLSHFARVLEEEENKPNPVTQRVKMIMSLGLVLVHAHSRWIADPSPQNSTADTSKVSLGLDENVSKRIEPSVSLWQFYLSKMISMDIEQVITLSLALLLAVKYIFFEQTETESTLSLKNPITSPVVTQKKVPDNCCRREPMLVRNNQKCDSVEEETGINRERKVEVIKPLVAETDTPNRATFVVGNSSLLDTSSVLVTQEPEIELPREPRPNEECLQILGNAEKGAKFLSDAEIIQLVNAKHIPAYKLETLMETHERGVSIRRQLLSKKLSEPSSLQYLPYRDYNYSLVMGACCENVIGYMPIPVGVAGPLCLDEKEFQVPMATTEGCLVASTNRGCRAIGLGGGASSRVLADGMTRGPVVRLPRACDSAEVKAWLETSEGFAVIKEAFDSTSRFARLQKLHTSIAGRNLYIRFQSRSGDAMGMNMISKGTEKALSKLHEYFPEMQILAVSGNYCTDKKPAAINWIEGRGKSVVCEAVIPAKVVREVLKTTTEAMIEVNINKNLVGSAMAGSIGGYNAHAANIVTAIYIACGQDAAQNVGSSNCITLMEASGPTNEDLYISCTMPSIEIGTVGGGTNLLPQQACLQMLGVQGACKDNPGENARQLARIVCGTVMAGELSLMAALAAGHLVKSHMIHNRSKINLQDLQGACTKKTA
Excerpt: (§1) Tested in vitro for the inhibition of HMG-CoA reductase from partially purified microsomal preparations.

Row | IC50 | SMILES
1 | 7 nM | CC(C)c1nn(-c2cnccn2)c(-c2ccc(F)cc2)c1/C=C/[C@@H](O)C[C@@H](O)CC(=O)O
2 | 20 nM | CC[C@H](C)C(=O)O[C@H]1C[C@@H](C)C=C2C=C[C@H](C)[C@H](CCC(O)C[C@@H](O)CC(=O)O)[C@H]21 (some centres undefined)
3 | 7 nM | CC(C)c1nn(-c2ccccc2)c(-c2ccc(F)cc2)c1/C=C/[C@@H](O)C[C@@H](O)CC(=O)O
4 | 17 nM | O=C(O)C[C@H](O)C[C@H](O)/C=C/c1c(C(F)(F)F)nn(-c2ccccn2)c1-c1ccc(F)cc1
5 | 110 nM | CC(C)c1nn(-c2ccccn2)c(-c2ccc(F)cc2)c1CCC(O)C[C@@H](O)CC(=O)O (some centres undefined)
6 | 40 nM | CC(C)c1nn(-c2ccccc2)c(-c2ccc(F)cc2)c1CCC(O)C[C@@H](O)CC(=O)O (some centres undefined)
7 | 62 nM | CC(C)c1nn(-c2ccc3ccccc3n2)c(-c2ccc(F)cc2)c1/C=C/[C@@H](O)C[C@@H](O)CC(=O)O
8 | 59 nM | CC(C)c1nn(-c2nc3ccccc3s2)c(-c2ccc(F)cc2)c1/C=C/[C@@H](O)C[C@@H](O)CC(=O)O

The molecules below were run against T1, 3-hydroxy-3-methylglutaryl-coenzyme A reductase (assay: as §1).
Summary of the method: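 Lactones saponified to the 3,5-dihydroxy acids before assay. Inhibition of partially purified microsomal HMG-CoA reductase. Each inhibitor concentration assayed in triplicate.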

Row | IC50 | SMILES
9 | 24 nM | CC(C)c1nn(-c2ccccn2)c(-c2ccc(F)cc2)c1/C=C/[C@@H](O)C[C@@H](O)CC(=O)O
